The values below come from article PMC9719714 (International Journal of Nanomedicine, 2022).

Several values for one entry are separate records, joined by “and”; a condition that tells them apart may be missing. Identical values can stand only once. Like-named read-outs stand apart in the source and are kept apart here.

Series [1] has as its system MRSA-pvl+. The series can be described thus: Kirby-Bauer disk diffusion test. Format: cell-based, Staphylococcus aureus. The conditions noted are these: 18 h. In a few lines: (§1)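 Disk diffusion followed CLSI 2013. Sterile disks soaked in test compound (0–1000 µg/mL) were placed on MH agar and held 30 min at room temperature for diffusion. Plates were then incubated 18 h at 37°C and zones of inhibition read. Controls were distilled water (negative) and a 30 µg cefoxitin disk (positive). Strains were MSSA ATCC 25923 and community-acquired MRSA-pvl+ (A33) and pvl- (172817) lab isolates.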

In series [2] the test system is MRSA. Description: HRTEM observation of treated bacteria. Format: cell-based, Staphylococcus aureus. The conditions noted are these: 150 µg/mL for 12 h. In a few lines: (§2)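 After the time-kill exposure, MRSA (ATCC 700699) and MSSA (ATCC 25923) cells were processed for electron microscopy. Reagents included glutaraldehyde, cacodylate buffer, osmium tetroxide and acetone, followed by resin embedding. Sections of 1 µm were cut and stained with toluidine blue, and areas were chosen by light microscopy. Sections were then mounted on 100-mesh copper grids, stained 15 min with 1% aqueous uranyl acetate, washed, and imaged at 100 kV.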

Series [3] deals with MSSA. Description: HRTEM observation of treated bacteria. Format: cell-based, Staphylococcus aureus. The conditions noted are these: 150 µg/mL for 12 h. In a few lines:
as §2

Series [4] relates to MSSA. The series can be described thus: Kirby-Bauer disk diffusion test. Format: cell-based, Staphylococcus aureus. The conditions noted are these: 18 h. In a few lines: as §1
The test system of series [5] is MRSA-pvl-. The series can be described thus: Kirby-Bauer disk diffusion test. Format: cell-based, Staphylococcus aureus. The conditions noted are these: 18 h. A digest of the protocol:
as §1

For series [6], the system named is MRSA. The series can be described thus: CFU counting method. The conditions noted are these: Staphylococcus aureus, read-out: percentage of inhibition (CFU). Format: cell-based. A digest of the protocol: (§3)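 S. aureus strains (MRSA ATCC 700699; community-acquired MRSA-pvl+ A33 and MRSA-pvl- 172817 from the lab collection) at 1.5 × 10^5 CFU/mL were combined in well plates with MH broth and test compound (0–1000 μg/mL). Plates were shaken 4 h at 37°C, then diluted 100-fold and swabbed onto MH agar. After drying at room temperature, plates were incubated 18 h at 37°C and colonies counted. Percentage inhibition was calculated relative to distilled water (negative control); cefoxitin served as positive control.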

Series [7] deals with MSSA. Description: Time-kill experiment. Format: cell-based, Staphylococcus aureus. In a few lines: (§4)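 S. aureus suspension (1.5 × 10^5 CFU/mL) and test compound, prepared at 150 μg/mL before mixing, were added in equal volumes to flasks of MH broth. A flask without test compound served as control. Flasks were shaken at 150 rpm and 37°C for 24 h. At set intervals, 100 μL aliquots were spread on MH agar for colony counts.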

The test system of series [8] is MRSA-pvl+. Description: CFU counting method. Type of series: cell-based. The conditions noted are these: Staphylococcus aureus, read-out: percentage of inhibition (CFU). A digest of the protocol: as §3
Series [9] in a line: In vitro cytotoxicity MTT assay. Format: cell-based, murine. The conditions noted are these: mouse, 3T3 murine fibroblast cells, cell viability.
In series [10] the test system is 3T3 murine fibroblast cells. Description: In vitro cytotoxicity MTT assay. Format: cell-based. The conditions noted are these: 50 µg/mL, 24 h.
Another series concerns zebrafish embryos. Description: Reactive oxygen species. Type of series: in vivo. A digest of the protocol:
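Wild-type AB zebrafish embryos at 24 hpf, one per well and 10 per group, were exposed to five concentrations of test compound for 30, 60, 120 or 240 min. Controls were distilled water and 0.5 mM H2O2. Embryos were washed in PBS and spun 10,000 rpm, 5 min, 4°C. They were homogenized in cold PBS and spun 12,372 rpm, 30 min, 4°C. Supernatant was incubated with DCFH-DA (stock 10 mg/mL in DMSO) 30 min in the dark; fluorescence read at ex 485/em 530 nm, in triplicate.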

The test system of series [11] is MRSA. Description: Time-kill experiment. The conditions noted are these: for inhibition at 150 µg/mL: Staphylococcus aureus, MRSA, read-out: percentage of inhibition (time-kill). Type of series: cell-based, Staphylococcus aureus. In a few lines: as §4
Series [12] concerns MRSA-pvl-. The series can be described thus: CFU counting method. Type of series: cell-based, Staphylococcus aureus. The conditions noted are these: 50 µg/mL. A digest of the protocol: as §3
Series [13] has as its system MRSA-pvl-. The series can be described thus: Time-kill experiment. The conditions noted are these: >3 h of exposure (Figure S2). Type of series: cell-based, Staphylococcus aureus. In a few lines:
as §4

In series [14] the test system is MRSA-pvl+. The series can be described thus: Time-kill experiment. Format: cell-based, Staphylococcus aureus. The conditions noted are these: >3 h of exposure (Figure S2). A digest of the protocol:
as §4

Consider `O=C(O)c1cc(O)c(O)c(O)c1` [GA, Gallic acid], for which the “concentration at which growth is inhibited (zone of inhibition)” value was 300 µg/mL in the series on MRSA-pvl+ [1]; 150 µg/mL in the series on MSSA [4]; 300 µg/mL and 150 µg/mL in the series on MRSA-pvl- [5]. Besides, the “morphological changes of bacterial cells (HRTEM)” value with MRSA [2] is “disrupted morphology and damaged surface”; in the series with MSSA [3], “disrupted morphology and damaged surface”. Also, the inhibition at 50 µg/mL came out at 98.3% in the series on MRSA [6] and 80.1% in the series on MRSA-pvl+ [8]. The inhibition at 150 µg/mL amounted to 50.7% in the series with MSSA [7] (Staphylococcus aureus, MSSA, 2 h, read-out: percentage of inhibition (time-kill)); 44.9% with MRSA [11] (2 h); 29.4% in the series on MRSA [11]. The viability at 24 h, 50 µg/mL in [9] (24 h) turned out to be 22.2%. The viability at 72 h, 50 µg/mL in series [9] (72 h) was found to be 4.95%. Further, the cell viability in series [10] is reported as 22.16%. Further, the ROS content result is reported as “significantly elevated” with zebrafish embryos (50 and 300 μg/mL, 60 min post-exposure); “comparable ROS content to control groups” in the series on zebrafish embryos (30 min of exposure); “reverted to the normal range” in the series on zebrafish embryos (120 min post-exposure). In addition, the “inhibition (CFU)” value in the series on MRSA-pvl- [12] was “significant inhibition”.
For `CO[C@@]1(NC(=O)Cc2cccs2)C(=O)N2C(C(=O)O)=C(COC(N)=O)CS[C@@H]21` [CFX, cefoxitin], the “inhibition (time-kill)” value in the series on MRSA-pvl- [13], in the series with MSSA [7] (>3 h of exposure (Figure S2)), with MRSA-pvl+ [14] and with MRSA [11] (>3 h of exposure (Figure S2)) was “total inhibition” each time.
